{"source": "paper PMC9720522", "about": "(Food Chemistry: X, 2022)", "key": {"[1]": {"system": "mAb against AZN (35D1D2)", "experiment": "indirect competitive ELISA", "type": "binding, mouse", "conditions": "ic-ELISA; for Cross-reactivity: CR = IC50 of AZN / IC50 of related analyte × 100; for IC50: coating antigen 0.23 and mAb 0.38 µg/mL"}, "[2]": {"system": "anti-AZN mAb", "experiment": "indirect ICA", "type": "binding, mouse", "conditions": "pork extract; strip reader standard curve", "in_short": "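AZN standard spiked into treated pork samples at 8, 4, 2, 1, 0.5, 0.25 and 0 ng/g. A set amount of mAb is added to the sample well and held 5 min at room temperature before strip insertion. The T line is AZL-SA-OVA, the C line mouse IgG, and the conjugate pad AuNP-goat anti-mouse IgG.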"}}}
{"smiles": "O=C(CCCN1CCC(O)(c2ccc(Cl)cc2)CC1)c1ccc(F)cc1", "note": "[HAL, haloperidol]", "values": [{"measurement": "Cross-reactivity", "setting": "[1]", "result": "<0.035", "unit": "%"}]}
{"smiles": "O=C(CCCN1CCN(c2ccccn2)CC1)c1ccc(F)cc1", "note": "[AZN, Azaperone]", "values": [{"measurement": "Cross-reactivity", "setting": "[1]", "result": 100, "unit": "%"}, {"measurement": "IC50", "setting": "[1]", "result": 0.35, "unit": "ng/mL"}, {"measurement": "IC50, indirect ICA", "setting": "[2]", "result": 0.74, "unit": "ng/g"}]}
{"smiles": "Cc1cccc(C)c1N=C1NCCCS1", "note": "[XYL, xylazine]", "values": [{"measurement": "Cross-reactivity", "setting": "[1]", "result": "<0.035", "unit": "%"}, {"measurement": "IC50", "setting": "[1]", "result": "˃1000 ng/mL"}]}
{"smiles": "O=C(CCCN1CC=C(n2c(=O)[nH]c3ccccc32)CC1)c1ccc(F)cc1", "note": "[DRO, Droperidol]", "values": [{"measurement": "Cross-reactivity", "setting": "[1]", "result": "<0.035", "unit": "%"}, {"measurement": "IC50", "setting": "[1]", "result": "˃1000 ng/mL"}]}
{"smiles": "CN(C)CCCN1c2ccccc2Sc2ccc(Cl)cc21", "note": "[CHL, Chlorpromazine]", "values": [{"measurement": "Cross-reactivity", "setting": "[1]", "result": "<0.035", "unit": "%"}, {"measurement": "IC50", "setting": "[1]", "result": "˃1000 ng/mL"}]}
{"smiles": "CC(C)NCC(O)COc1cccc2[nH]c3ccccc3c12", "note": "(stereo not drawn) [CAR, carazolol]", "values": [{"measurement": "Cross-reactivity", "setting": "[1]", "result": "<0.035", "unit": "%"}, {"measurement": "IC50", "setting": "[1]", "result": "˃1000 ng/mL"}]}
